Laboratory results reported in ChEMBL document CHEMBL4052621, “Identification of new anti-inflammatory agents based on nitrosporeusine natural products of marine origin” (Eur J Med Chem, 2017).
The source made the active and inactive calls. The rule behind the calls is not given here.

Experiments:
RAW264.7 [1] = assay: Antiinflammatory activity in mouse RAW264.7 cells assessed as inhibition of LPS-induced NO production after 24 hrs by Griess assay; assay type: functional, cell-based
Procedure, shortened: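 LPS-stimulated RAW264.7 cells were co-treated with compound. Nitrite, a stable NO metabolite, was measured in culture medium with Griess reagent. IC50 (µM) was reported with a 95% confidence interval.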

RAW264.7 [2] = assay: Antiinflammatory activity in mouse RAW264.7 cells assessed as inhibition of LPS-induced COX-2 production at 30 uM after 24 hrs by Western blot analysis; assay type: functional, cell-based
Procedure, shortened: (§1)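 Immunoblot of protein from RAW 264.7 cells under control, LPS, and LPS + enantiomer (30 µM) conditions. COX-2, iNOS and phospho-NF-κB bands were quantified by densitometry and normalised to β-actin. Mean ± SD from 3 independent experiments; p-values are versus LPS-treated cells.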

RAW264.7 [3] = assay: Antiinflammatory activity in mouse RAW264.7 cells assessed as inhibition of LPS-induced iNOS production at 30 uM after 24 hrs by Western blot analysis; assay type: functional, cell-based; procedure, shortened: as §1
Mus musculus = organism: Mus musculus; assay: Inhibition of LPS-induced NFkappaB phosphorylation in mouse RAW264.7 cells at 30 uM after 24 hrs by Western blot analysis; assay type: cell-based; procedure, shortened: as §1
RAW264.7 [4] = assay: Antiinflammatory activity in mouse RAW264.7 cells assessed as inhibition of LPS-induced IL-12 production at 30 uM after 24 hrs by phycoerythrin staining based flow cytometry; assay type: functional, cell-based
Procedure, shortened: (§2)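 LPS-stimulated RAW 264.7 cells were co-treated with enantiomers at 30 µM. Cell protein extracts were analysed by cytometric bead array for IL-12, IL-6, TNF-α, MCP-1 and IFN-γ and compared with LPS-only cells. Mean ± SD of three independent experiments.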

RAW264.7 [5] = assay: Antiinflammatory activity in mouse RAW264.7 cells assessed as inhibition of LPS-induced IL-6 production at 30 uM after 24 hrs by phycoerythrin staining based flow cytometry; assay type: functional, cell-based; procedure, shortened: as §2
RAW264.7 [6] = assay: Antiinflammatory activity in mouse RAW264.7 cells assessed as inhibition of LPS-induced TNF-alpha production at 30 uM after 24 hrs by phycoerythrin staining based flow cytometry; assay type: functional, cell-based; procedure, shortened: as §2
RAW264.7 [7] = assay: Antiinflammatory activity in mouse RAW264.7 cells assessed as inhibition of LPS-induced […] production at 30 uM after 24 hrs by phycoerythrin staining based flow cytometry; assay type: functional, cell-based; procedure, shortened: as §2
RAW264.7 [8] = assay: Antiinflammatory activity in mouse RAW264.7 cells assessed as inhibition of LPS-induced MCP-1 production at 30 uM after 24 hrs by phycoerythrin staining based flow cytometry; assay type: functional, cell-based; procedure, shortened: as §2
RAW264.7 [9] = assay: Cytotoxicity against mouse RAW264.7 cells assessed as decrease in cell viability after 24 hrs by MTT assay; assay type: cell-based; settings: RAW264.7, 24 h
Procedure, shortened: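 RAW264.7 macrophage viability after compound exposure was measured by MTT assay. IC50 (µM) was calculated and reported with a 95% confidence interval.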

RAW264.7 [10] = assay: Selectivity index, ratio IC50 for cytotoxicity against mouse RAW264.7 cells to IC50 for antiinflammatory activity in mouse RAW264.7 cells; assay type: functional
Procedure, shortened: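 Ratio A/B in RAW 264.7 cells. A is the cytotoxicity IC50 from the MTT assay. B is the IC50 for inhibiting NO production in LPS-stimulated cells, with nitrite in the culture medium measured by Griess reagent. Both IC50s are reported with 95% confidence intervals.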

[11] = Antiviral activity against Influenza A virus A/WSN/33(H1N1) infected in MDCK cells at 50 uM preincubated for 15 mins measured after 1.5 days by CellTiter-Glo assay relative to control; assay type: functional, Influenza A virus (A/WSN/1933(H1N1))
[12] = Antiviral activity against Influenza A virus A/WSN/33(H1N1) infected in MDCK cells preincubated for 1 hr followed by compound wash measured after 48 hrs by plaque reduction assay; assay type: functional, cell-based, Influenza A virus (A/WSN/1933(H1N1))

| SMILES | inhibition (RAW264.7 [1]) | inhibition (RAW264.7 [2]) | inhibition (RAW264.7 [3]) | inhibition (Mus musculus) | inhibition (RAW264.7 [4]) | inhibition (RAW264.7 [5]) | inhibition (RAW264.7 [6]) | inhibition (RAW264.7 [7]) | inhibition (RAW264.7 [8]) | IC50 (RAW264.7 [9]) [µM] | Ratio IC50 (RAW264.7 [10]) | Activity [11] [%] | EC50 [12] [µM] |
| --- | --- | --- | --- | --- | --- | --- | --- | --- | --- | --- | --- | --- | --- |
| CC(=O)O[C@H]1CC[C@@]2(SC(=O)c3ccc(F)cc3)C(=O)NC(=O)[C@@H]12 | Active | Active | Active | Active | Active | Active | Active | Active | Active | – | – | – | – |
| O=C(S[C@]12CC[C@H](O)[C@H]1C(=O)NC2=O)c1ccc(O)cc1 | – | – | – | – | – | – | – | – | – | 1380 | 9.85 | 30.9 | 113 |
